Experimental findings from the RNAGym collection of RNA variant scans (doi:10.1126/science.aae0568) are described below.

Sequences and labels used below:
B1: tRNA (parent)
chain: GUUCCGUUGGCGUAAUGGUAACGCGUCUCCCUCCUAAGGAGAAGACUGCGGGUUCGAGUCCCGUACGGAACG

Fewer inactive variants are shown than the library holds. A value given as a limit tells only on which side of the number the result lay.

The variants in the data set derive from B1. In words: yeast fitness relative to wild type (ratio to wild type); higher = fitter; tRNA-Arg(CCU), competitive growth, 37 C, YPD. In a few lines:
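Variants of the tRNA-Arg(CCU) gene were chemically synthesised with a 3% per-site mutation rate across 69 sites and placed at the native genomic locus in Saccharomyces cerevisiae. Six parallel replicates of the pooled strains were competed in YPD at 37°C for 24 hours, and gene amplicons from the start and end populations were read by 100-nucleotide paired-end sequencing. Darwinian fitness relative to wild type was derived from changes in genotype frequencies. Genotypes required ≥ 100 starting reads, and estimates < 0.5 were set to 0.5.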
For A15G C22U G68C, the yeast fitness was at most 0.5.

As for A15U A45U, the yeast fitness worked out at 0.593.

Take A15U A45G: the yeast fitness stood at 0.732.

Regarding A15U A43U G48A G68C, the yeast fitness is at most 0.5.

For A15G G17A C29G C31U C46A, the yeast fitness was at most 0.5.

Consider A15G G39A A70C, for which the yeast fitness was 0.742.

Regarding A15G G38A A40G A69U, the yeast fitness was at most 0.5.

As for A15G C33U A65U, the yeast fitness stood at 0.543.

As for A15G U16C C29G G41A, the yeast fitness is 0.599.

With A15U A45U G68C A70U, the yeast fitness is at most 0.5.

For the variant A15G U19A, the yeast fitness was 1.13.

For A15G G38A, the yeast fitness was found to be 0.866.

A15G G38C: the yeast fitness was 0.669.

For the variant A15U A36G A37U A65U, the yeast fitness was at most 0.5.

On to A15G G56C, for which the yeast fitness worked out at 0.651.

Regarding A15G C22U A36U C60A, the yeast fitness was determined as 0.589.

In the case of A15G G23C A45G G52A, the yeast fitness was found to be 0.65.

As for A15G G48C A69U, the yeast fitness turned out to be 0.636.

On to A15G C27U, for which the yeast fitness worked out at 0.939.

With A15G C27G, the yeast fitness was 0.564.

Consider A15G C30A U59C C62U G68U, for which the yeast fitness is at most 0.5.

With A15U A42C, the yeast fitness came to 0.787.

As for A15U A21G, the yeast fitness was found to be 0.785.

For A15G G39A, the yeast fitness was determined as 0.959.

As for A15G C46G G52A, the yeast fitness worked out at 0.576.

For A15G G23U C24G A45G, the yeast fitness came out at 0.554.

Consider A15G C49A, for which the yeast fitness amounted to 0.735.

In the case of A15G G56C C66G, the yeast fitness was at most 0.5.

For A15G C30G C62G, the yeast fitness was at most 0.5.

Regarding A15U A45U G68C, the yeast fitness was at most 0.5.

A15G C24G G48C: the yeast fitness was at most 0.5.

A15G C31U A42U A70U: the yeast fitness amounted to 0.602.

A15G U26A C60U A70C: the yeast fitness was determined as 0.52.

For the variant A15G C31G U35C, the yeast fitness is 0.531.

For the variant A15G G48C G51A, the yeast fitness was at most 0.5.

For the variant A15G C29A G58A, the yeast fitness stood at 0.57.

As to A15G U54A C61U, the yeast fitness came to 0.57.

Consider A15U A37G A65C, for which the yeast fitness was at most 0.5.

A15G C55U U59C A65C: the yeast fitness is at most 0.5.

A15G C62A: the yeast fitness was determined as 0.798.

Take A15G C62U: the yeast fitness turned out to be 0.994.

Consider A15G G25A C49U A65U, for which the yeast fitness came to 0.58.

In the case of A15G C31A, the yeast fitness amounted to 0.623.

Consider A15G U35A C62A G63C, for which the yeast fitness is at most 0.5.

In the case of A15G C30G A42C A43C C46G, the yeast fitness is at most 0.5.

A15G C29A G39A C49U: the yeast fitness was at most 0.5.

Turning to A15U A20C G50C, the yeast fitness is at most 0.5.

Turning to A15G C46U A70U, the yeast fitness amounted to 0.829.

On to A15U A36G, for which the yeast fitness stood at 0.665.

On to A15U A37C A43U, for which the yeast fitness came out at 0.514.

Take A15G A57U G68U: the yeast fitness is at most 0.5.

As to A15G C46G C55U, the yeast fitness is at most 0.5.

Turning to A15G C46U A65U, the yeast fitness amounted to 0.735.

For A15U A40U G52A A65C, the yeast fitness was at most 0.5.

For the variant A15G A57U, the yeast fitness turned out to be 0.636.

Take A15G G51A A65U: the yeast fitness was at most 0.5.

With A15G C61U A65U C66U, the yeast fitness was at most 0.5.

As to A15U A20C G23A G50C G63A, the yeast fitness was at most 0.5.

A15U A40U C61U A70G: the yeast fitness is 0.718.

For the variant A15G C34U G44C G50C C62U, the yeast fitness was at most 0.5.

As for A15G C22U A36U C62U, the yeast fitness is at most 0.5.

For A15G C29G C46U, the yeast fitness amounted to 0.52.

On to A15G C24G A65C, for which the yeast fitness was at most 0.5.

On to A15G G17C G23A G25A C66U, for which the yeast fitness was at most 0.5.

On to A15U A20G U28A C33G, for which the yeast fitness was at most 0.5.

For A15G G23A G50A A57C A65U, the yeast fitness was 0.6.

In the case of A15G C30G A37C, the yeast fitness is at most 0.5.

In the case of A15U A43G, the yeast fitness is 0.726.

As for A15U A43U, the yeast fitness came to 0.826.

With A15G G50A A57G, the yeast fitness is 0.584.

A15G G48C A57U: the yeast fitness was determined as 0.511.

Take A15U A57C A65G: the yeast fitness was at most 0.5.

Take A15G G38C U64A G68A A69C: the yeast fitness was at most 0.5.

On to A15G A65U, for which the yeast fitness was determined as 0.841.

On to A15G A65G, for which the yeast fitness stood at 0.962.

On to A15G C27U C34U A57U C62A, for which the yeast fitness is 0.563.

Take A15G C33G G39C: the yeast fitness was at most 0.5.

For A15G U26A G41A U64A A70C, the yeast fitness is at most 0.5.

A15G C24G C29U C34G U35C C46G: the yeast fitness worked out at 0.618.

Regarding A15G G25C G67A A70G, the yeast fitness is at most 0.5.

Take A15U A21G C31G C49A: the yeast fitness was at most 0.5.

On to A15U A36U G48C C66U, for which the yeast fitness was at most 0.5.

Regarding A15G C33G G50A, the yeast fitness is at most 0.5.

On to A15G G17C C33A C46A G52A, for which the yeast fitness is at most 0.5.

Regarding A15U A45U A69C, the yeast fitness worked out at 0.647.

Take A15G U26G C30U A37C G39C C61G A69G: the yeast fitness is at most 0.5.

Consider A15G C24G C66G, for which the yeast fitness was at most 0.5.

As to A15G C34U A42U U47A A57G, the yeast fitness was at most 0.5.

Take A15G G38C C66U: the yeast fitness was at most 0.5.

On to A15G U16A A20G U28A C30A C33A A36U A69C, for which the yeast fitness is at most 0.5.

As to A15G U35A A57G G58U C62G, the yeast fitness is at most 0.5.

Take A15U A21C G52A: the yeast fitness is at most 0.5.

Take A15G U16C C34U G44C C61U: the yeast fitness was at most 0.5.

Take A15G C27A G51C: the yeast fitness was at most 0.5.

With A15G G23A G25A G38A, the yeast fitness amounted to 0.746.

A15G G25C G48C: the yeast fitness came out at 0.576.

As to A15G C22A C29U U54C, the yeast fitness was at most 0.5.

Take A15G U28A C34G C46A A69G: the yeast fitness is at most 0.5.

Take A15G C29G G52A C66U: the yeast fitness is 0.671.

As for A15G C31A C55U, the yeast fitness was at most 0.5.

For A15G C30A C49G C55U, the yeast fitness was at most 0.5.

For A15G C62U A70U, the yeast fitness stood at 0.73.

Turning to A15G C30U G52A A70U, the yeast fitness worked out at 0.581.

Turning to A15G C24A U54G A65C, the yeast fitness is at most 0.5.

Consider A15G G63C A69U, for which the yeast fitness turned out to be 0.651.

A15G C31A G41C C49U: the yeast fitness was at most 0.5.

For the variant A15G C33G G51A, the yeast fitness is 0.665.

Consider A15U A20C G48A A69C, for which the yeast fitness is at most 0.5.

On to A15U A21G C24U C33U A40C A43C C49U C55U C61U, for which the yeast fitness is at most 0.5.

With A15G C29A C34G U59A C62U, the yeast fitness was at most 0.5.

In the case of A15G G39A A69U, the yeast fitness came to 0.774.

A15G C31U U47G G58C C62U: the yeast fitness was at most 0.5.

Consider A15G U54C C55G C61G A65U, for which the yeast fitness is at most 0.5.

Take A15G G63C A65G: the yeast fitness was found to be 0.543.

As for A15G U32G A43C, the yeast fitness is at most 0.5.

Turning to A15G U64C, the yeast fitness was found to be 0.976.

A15G G48C C61A: the yeast fitness is at most 0.5.

With A15G U28A C34G C46A, the yeast fitness came to 0.501.

For A15G U26C G44A G50C A70G, the yeast fitness is at most 0.5.

Regarding A15G G17A C30A U47C, the yeast fitness was at most 0.5.

For the variant A15G C29G C34G U64C, the yeast fitness is at most 0.5.

For the variant A15G C49G G56C, the yeast fitness is at most 0.5.

A15U A40U G52A: the yeast fitness is at most 0.5.

For A15G C31A C66G G68C, the yeast fitness worked out at 0.563.

On to A15G U32A G38A A69U, for which the yeast fitness is at most 0.5.

For the variant A15G U32A G52C G68A, the yeast fitness is at most 0.5.

For A15G U35G A45U, the yeast fitness was at most 0.5.

Consider A15G G25C G48A G56A, for which the yeast fitness is 0.79.

For the variant A15G U16C C34U G44C, the yeast fitness was at most 0.5.

Turning to A15G C31G C66U, the yeast fitness worked out at 0.601.

Take A15U A43U C55G: the yeast fitness was at most 0.5.

For the variant A15G G23C A45G G52A G63A, the yeast fitness was at most 0.5.

For the variant A15G U32C, the yeast fitness turned out to be 0.983.

Consider A15G C30G C31A, for which the yeast fitness is at most 0.5.

For A15U A21C C49A, the yeast fitness is at most 0.5.

Regarding A15G U19A U28A G63A, the yeast fitness is at most 0.5.

In the case of A15G C29A A37G, the yeast fitness was at most 0.5.

For A15G G23A, the yeast fitness came out at 0.931.

As to A15U A36U A40U G68C, the yeast fitness stood at 0.643.

With A15G U19C A21G, the yeast fitness worked out at 0.656.

Regarding A15G G39C A42C, the yeast fitness was found to be 0.553.

Turning to A15G C30G C66U, the yeast fitness is at most 0.5.

As to A15G C27A C31A A57C, the yeast fitness was at most 0.5.

A15G G18A G38C: the yeast fitness was at most 0.5.

For A15G C24A C29G U35G G41C C62U U64A, the yeast fitness was at most 0.5.

With A15G U16A G38C C62G G68A, the yeast fitness was at most 0.5.

In the case of A15G U32A G38A, the yeast fitness worked out at 0.525.

Regarding A15G C27G A43G U59A, the yeast fitness is at most 0.5.

Take A15G U32A G38A G52A C66U: the yeast fitness is at most 0.5.

On to A15G G25A C61U A70U, for which the yeast fitness was at most 0.5.

On to A15G C49U A69C, for which the yeast fitness amounted to 0.875.

With A15G U26G G41C A43C C66A, the yeast fitness is at most 0.5.

As for A15G G51A, the yeast fitness was found to be 0.668.

A15U A20G G41C C60U G67A: the yeast fitness is at most 0.5.

Consider A15U A20G C27U C30A, for which the yeast fitness was at most 0.5.

For the variant A15G C31G A40U, the yeast fitness stood at 0.586.

For the variant A15G U28C A37C, the yeast fitness was at most 0.5.

Take A15G U26G C30U: the yeast fitness was at most 0.5.

As for A15G C29G C49U, the yeast fitness was 0.606.

Take A15U A20C G67U: the yeast fitness was 0.605.

For A15G C27A C46U, the yeast fitness was determined as 0.627.

Turning to A15G C46G, the yeast fitness is 0.897.

For A15G G17A C33U G39C, the yeast fitness turned out to be 0.54.

Regarding A15U A57C A65U A69C, the yeast fitness was at most 0.5.

In the case of A15G G39C C62U G63C, the yeast fitness is at most 0.5.

With A15G G48A A65U, the yeast fitness amounted to 0.759.

Regarding A15G C55U G56A, the yeast fitness amounted to 0.58.
